Measurements: ChEMBL document CHEMBL4513216, “Probing the Open Global Health Chemical Diversity Library for Multistage-Active Starting Points for Next-Generation Antimalarials” (ACS Infect Dis, 2020)

Assay: Toxicity liver stage against HepG2, at 10uM
Format: cell-based
Parameters: test concentration 10 uM, cell line HepG2-A16-CD81EGFP
Conditions: human, HepG2-A16-CD81EGFP cells; read-out: INHIBITION
Method in brief: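 Uninfected HepG2-A16-CD81EGFP cells, 3 × 10^3 per well, 1536-well, plated on prespotted compound at 10 μM final, parasite-free screening media added to match infected plates; puromycin 10 μM positive, DMSO 0.5% negative; run in parallel with 48 h PbLuc assay at 37 °C, 5% CO2; viability by CellTiter-Glo luminescence, normalized to controls.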

Compound | cytotoxicity at 10 µM [%]
c1ccc2c(Cc3nnc([C@H]4CCN(CC5CC5)C4)o3)c[nH]c2c1 | 4.73
CC(C)C1SCC(=O)Nc2c1cnn2-c1ccc(Cl)cc1F (configuration not stated) | 17.2
Cc1cnc2n(c1=O)C(CC(=O)NCc1cccs1)CS2 (configuration not stated) | 4.68
Cc1nnc2ccc(OCCNS(C)(=O)=O)nn12 | -6.02
CCS(=O)(=O)N1CCC(c2nnc(C(F)(F)F)o2)CC1 | -11
CN(C)c1ccc(C(O)CNC(=O)NCCCc2ccccc2)cc1 (configuration not stated) | -10
O=C(NCCn1nc(-n2cncn2)ccc1=O)c1ccsc1 | 1.99
Cc1cc(S(=O)(=O)N2CCC(S(C)(=O)=O)C2)ccc1F (configuration not stated) | 0.246
COC(=O)c1ccc(C(=O)NCc2nn(C)c3c2COCC3)cc1 | 7.91
O=C(Cc1cccs1)Nc1cnn(C2CCOC2)c1 (configuration not stated) | -7.86
CC(C)NC(=O)N1CC[C@@H]2[C@@H]1CC(=O)N2Cc1cccnc1 | 4.67
CC[C@H]1N(Cc2ccc(OC)cc2)CCC[C@]12CCC(=O)N2C | -5.6
O=C(CC1CC1)N1CCCC2(CCC(=O)N2CC2CC2)CC1 (configuration not stated) | 0.964
Cc1nc(CN2CCC3(CC2)NC(=O)CC3c2cccnc2)cs1 (configuration not stated) | -2.27
Cc1ccoc1C(=O)N1CC(C(=O)NCC2CC2)C2(CCOCC2)C1 (configuration not stated) | -3
O=c1[nH]nc2c(S(=O)(=O)N3CCCC3)cccn12 | -4.52
CCc1c(C(=O)O)nnn1-c1cccc(C)c1C | -16.1
Cc1c(CN2CCOCC2)c(O)n(CCc2ccccc2)c(=O)c1C#N | 4.1
CCOCCCNC(=O)c1cc(OC)c2ccoc2c1 | 6.51
Cc1cc(C)n(CC(=O)Nc2cc(-c3ccncc3)[nH]n2)n1 | -5.77
O=C(CCn1cccn1)N1CCC(c2nnc(-c3ccsc3)o2)CC1 | 4.25
CNC(=O)C1CCCN(C(=O)c2cncs2)C1 (configuration not stated) | 4.94
CSc1ncc(C(=O)NCCn2nccc2C)cn1 | 2.86

Compound | cytotoxicity at 10 µM [%]
Oc1cc(CC2COCCN(CC3(O)CCOCC3)C2)ncn1 (configuration not stated) | 8.08
OCCN1CCCCC1c1cc[nH]n1 (configuration not stated) | -1.71
CNC(=O)CNC(=O)Nc1ccc(Br)c(F)c1 | 5.44
N#Cc1cn(C2CC2)c(=O)n(Cc2noc(-c3cccs3)n2)c1=O | 13
CC(C)n1nnnc1-c1ccc(NC(=O)C(C)(C)C#N)cc1F | -7.36
N#CCCN(C(=O)COC1CCCC1)C1CC1 | -4.14
COc1c(C2CCCN2Cc2nnc(C3CC3)n2C)c(C)nn1C (configuration not stated) | 7.06
CN(CCc1ccccn1)C(=O)Cn1cc(-c2ccccc2)nn1 | 0.788
Cc1nc(C)c(C(=O)Nc2ccc(-c3nnc(N(C)C)o3)cc2)o1 | 1.87
CC(c1ccco1)N(C(=O)Cn1nc2n(c1=O)CCCCC2)C1CC1 (configuration not stated) | -6.17
CC(c1ccco1)N(C)C(=O)NCCOc1ccc(C#N)cc1 (configuration not stated) | -2.98
O=C(c1cc(C2CC2)[nH]n1)N1CCN(c2nccs2)CC1 | 1.39
O=C1CN(C(=O)c2cc(Cl)ccc2F)c2ccncc2N1 | 5.92
CC(C)(C(=O)NCCS(N)(=O)=O)c1cccc(Br)c1 | -8.35
O=c1[nH]c(CCN2CCN(CC(F)(F)F)CC2)nc2ccccc12 | 4.44
N#Cc1cc(CSCCN2CCOCC2)ccc1F | -7.73
CC(C)N(C)S(=O)(=O)N1CCCC1CC(=O)c1cccs1 (configuration not stated) | 5.17
Cn1nccc1CNS(=O)(=O)c1cc(F)ccc1Br | 11.8
NC(=O)NC(=O)CCN(Cc1ccccc1)CC1CCOCC1 | -1.86
CC(C)c1nnc2n1CC(CNCc1ccsc1)CC2 (configuration not stated) | -1.61
O=C(NCCNc1ncccn1)N1CCCC1c1ccc(F)cc1 (configuration not stated) | 0.932
CCN(CC)C(CNC(=O)c1ccc(S(=O)(=O)NC)cc1)c1ccco1 (configuration not stated) | -13.5
CN1CCCN(C(=O)c2cnsn2)c2cc(Cl)ccc21 | -7.34

Compound | cytotoxicity at 10 µM [%]
Cc1ccsc1CN(C)Cn1nccc1-c1cccnc1 | 7.49
CS(=O)(=O)CCSc1n[nH]c(-c2ccc3c(c2)CCC3)n1 | -2.14
Cn1nc(C(=O)N(CC(F)(F)F)c2cccc(Cl)c2)ccc1=O | 7.48
CCNC(=O)CN1CCSC2(CCCCC2)C1 | -2.64
O=C(Cc1ccc(S(=O)(=O)C(F)F)cc1)N1CCCC1 | -13.5
O=C1C(Sc2nnnn2C2CC2)CCN1c1ccccc1F (configuration not stated) | 4.05
CC(C)N(CCCNC(=O)C1CC1)S(C)(=O)=O | -5.55
Cc1noc(CCCc2nc(C3CCOC3)no2)n1 (configuration not stated) | 3.5
O=C(C1CCCN(CCc2ccc3c(c2)CCO3)C1)N1CCCC1 (configuration not stated) | -19.8
Cc1ccc2nc(C)c(C)c(C(=O)N3CCS(=O)(=O)CC3)c2c1 | 3.24
CN(CCO)Cc1nnc(C2CCN(CC(C)(C)C)CC2)n1C | 1.89
CCN(CC)c1ncccc1CNCc1cc2ccccc2s1 | 4.43
COc1cccc(-n2cc(-c3ccnc(N[C@H](CO)C(C)C)n3)cn2)c1 | -2.04
O=C(c1cc(-c2ccc(O)cc2)n[nH]1)N1CCCC1c1cccnc1 (configuration not stated) | -4.09
C[C@@H]1CN(S(=O)(=O)c2ccc(F)cc2Cl)C[C@]1(C)O | -2.83
O=C(NCc1ccc(CO)cc1)C1CCOc2ccccc2C1 (configuration not stated) | -3.54
Cc1nc2c(c(NCC(=O)NC(C)C)n1)Cc1ccccc1OC2 | 4.81
O=C(CCCOCc1ccccc1)N1CCCC(c2ncc[nH]2)C1 (configuration not stated) | 8.54
COc1ccc(-n2c(COC(C)C)n[nH]c2=O)cc1 | 3.45
O=S(=O)(CC1CC1)c1ncc(CN2CCSCC2)n1CC1CCCO1 (configuration not stated) | -1.07
CCCc1cc(NCc2ccc(CO)cc2)n2nccc2n1 | -14.1
O=C(c1ccc(=O)[nH]c1)N1CCCC1c1nc2cc(F)ccc2[nH]1 (configuration not stated) | 14.3
CC(C)c1cc(C2CCCN2C(=O)CN2C(=O)CCNC2=O)no1 (configuration not stated) | 18.8

Compound | cytotoxicity at 10 µM [%]
CN(C)c1nc2c(c(=O)[nH]1)CCN(C(=O)C1CCCO1)C2 (configuration not stated) | -43.3
COc1cc(NCC(c2ccccn2)N2CCOCC2)ncn1 (configuration not stated) | -49.1
Cc1cc2nc(C(C)C)cc(N3CCN(S(N)(=O)=O)CC3)n2n1 | -11.3
O=C(NC1CCCC1)N1C[C@H]2CN(c3ccccn3)C[C@@]2(C(=O)O)C1 | 6.12
CCCc1ccc(CN2C[C@H]3C(=O)N(CC4CC4)C[C@@]3(C(=O)O)C2)o1 | -3.86
COCCOCC(=O)N(Cc1cccc(C)c1)C(C)C | -12.4
Cc1cc(C)n(NC(=O)c2cccc3c2OCC3)c(=O)c1 | 1.91
CCc1noc(C)c1-c1nc(Cc2cccs2)nn1C1CCN(C)CC1 | -17.3
CN1CCN(C2CCN(CCOc3cccc(F)c3)CC2)C1=O | -2.45
CC(C)c1n[nH]c(C2CN(C(=O)c3cn4ccccc4n3)CCO2)n1 (configuration not stated) | 0.153
Cc1nc(C)n(CC2CN(Cc3ccccc3C#N)CCO2)n1 (configuration not stated) | -8.8
O=C(c1cc(-c2cccs2)on1)N1CCCCC1Cn1cccn1 (configuration not stated) | -2.93
CC(C)c1ncncc1C(=O)N1CCN(Cc2ccccn2)CC1 | -2.87
CCc1nc(C2CCCN2C(=O)Cc2cccs2)no1 (configuration not stated) | -7.85
Cc1ncsc1C(=O)N(Cc1cccs1)C1CC1 | -6.13
CC(C)N1CC(C(=O)NCc2cccnc2-n2cccn2)CC1=O (configuration not stated) | -10.8
Cc1cnn(CC2CCCN2Cc2c(C)noc2C)c1 (configuration not stated) | -15.8
CC(C)(C)n1cc(C(=O)N2CCN(Cc3ccco3)CC2)cn1 | -7.36
CCC1CN(CC(=O)N2CCCC2)CCN1CCOC (configuration not stated) | -4.22
Cc1nc(C)n(CC2CCCCN2Cc2nnc(C3CC3)o2)n1 (configuration not stated) | -10.7
CC(C)c1nn(C)c(N(C)C)c1CNCC(O)c1ccccc1F (configuration not stated) | -5.87
CN(Cc1ccsc1)C(=O)c1cccc(F)c1 | -2.45
CC(C)CN1CCN(C(=O)Nc2cc(C(F)(F)F)c[nH]c2=O)CC1 | -3.43

Compound | cytotoxicity at 10 µM [%]
CCOCC(O)CN1CCN(C(=O)c2cccnc2OC)CC1 (configuration not stated) | -4.71
CC(C)=CCN(C)C1CCCN(Cc2noc(C)n2)C1 (configuration not stated) | -19.6
CC(NCc1c(C(C)C)nn(C)c1N1CCOCC1)C(N)=O (configuration not stated) | -5.23
O=C(Nc1ccccc1OC(F)F)C1=NN(c2ccccc2)C(=O)CN1 | -3.58
CCc1n[nH]c(C2CN(C(=O)c3cc4c(s3)CCCC4)CCO2)n1 (configuration not stated) | -10.1
CC(C)c1n[nH]c(C2CN(C(=O)CCn3ccccc3=O)CCO2)n1 (configuration not stated) | 4.48
Cc1cnc(CN(C)CC2CCCN2c2cccnn2)cn1 (configuration not stated) | -0.241
CCc1n[nH]c(C2CN(C(=O)c3cnc[nH]3)CCO2)n1 (configuration not stated) | -0.481
c1cnn(CCNCc2csc(-c3ccsc3)n2)c1 | 1.97
CC(C)CN1CCC2(CC1)CN(C(=O)C(C)C)C2 | -2.16
O=C(NCc1cncc2c1CCN(Cc1ccoc1)C2)C1CC1 | 4.03
Cc1cccc(CN2CC[C@@H]3[C@@H]2CCN3C(=O)c2ccoc2C)n1 | -3.99
O=C1CC[C@H]2[C@H](CCN2C(=O)C2CCCO2)N1Cc1cccnc1 (some centres not stated) | -8.6
CCOC(=O)[C@]12CCCN(Cc3nccs3)C[C@H]1CN(S(C)(=O)=O)C2 | -5.79
COc1ncccc1CN1C[C@@H]2COC[C@]2(CNS(C)(=O)=O)C1 | 8.01
FC(F)(F)c1ccnc(N2C[C@H]3CCN(c4cccnc4)C[C@H]3C2)n1 | 6.88
OC(CN1CCN(Cc2cc(F)cc(F)c2)CC1)C1CC1 (configuration not stated) | 11.5
Cc1ccc(CN2CCC3(CC2)CCN(C(=O)c2cccn2C)C3)cc1 | -2.6
Cc1ccoc1C1=NNC(=CN2CCn3c(nnc3C3CC3)C2)O1 | 7.65
Cn1cnnc1SCC(=O)N1C[C@@H]2CC[C@H]1CN(Cc1cccnc1)C2 | -2.82
